Source: ChEMBL document CHEMBL2069242, “Structure and activity relationship in the (S)-N-chroman-3-ylcarboxamide series of voltage-gated sodium channel blockers” (Bioorg Med Chem Lett, 2012)
In brackets after ≈: the same amount, converted by molar mass. Activity calls are given as the source filed them. The calls are words filed in the database; no cut-off is given here.

What was measured:
[1] = biological target: T1, C-C chemokine receptor type 1 (Homo sapiens) (UniProt P32246); assay: Increase in [125I]MIP-1alpha binding to CCR1 at 10 uM
T1 sequence (whole entry): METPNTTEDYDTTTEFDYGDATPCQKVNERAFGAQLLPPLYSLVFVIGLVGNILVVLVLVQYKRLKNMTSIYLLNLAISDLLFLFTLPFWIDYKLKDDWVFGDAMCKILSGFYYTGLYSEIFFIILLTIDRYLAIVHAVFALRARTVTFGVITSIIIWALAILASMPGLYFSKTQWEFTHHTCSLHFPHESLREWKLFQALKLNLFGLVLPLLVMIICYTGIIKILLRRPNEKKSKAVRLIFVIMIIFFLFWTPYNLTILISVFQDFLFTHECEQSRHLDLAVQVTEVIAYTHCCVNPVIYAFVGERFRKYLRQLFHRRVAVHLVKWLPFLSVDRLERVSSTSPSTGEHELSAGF

[2] = Volume of distribution at steady state in Sprague-Dawley rat at 3 umol/kg, iv; type: ADME, organism-based; conditions: in vivo, read-out: Vdss
Summary of the method: (§1)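 Rat pharmacokinetics used fasted male Sprague–Dawley rats, three animals per administration route per compound. The intravenous dose was 3 µmol/kg, with a separate oral arm.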

Homo sapiens = species on record: Homo sapiens; assay: Displacement of [3H]nitrobenzylthioinosine from adenosine transporter at 10 uM
Rattus norvegicus [3] = assay: Dose normalized AUC in Sprague-Dawley rat at 3 umol/kg, iv; type: ADME, organism-based; conditions: in vivo; summary of the method: as §1
[4] = biological target: Sodium channel protein type 9 subunit alpha (Homo sapiens, UniProt Q15858); assay: Inhibition of human NaV1.7 expressed in HEK293 cells by whole-cell voltage clamp assay; type: cell-based
Summary of the method: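 Human NaV1.7 α-subunit stably expressed in HEK293 cells. Currents were recorded by perforated whole-cell automated planar patch clamp (IonWorks Quattro) in D-PBS external solution with 5.5 mM glucose. Cells were held at −65 mV, and a train of eight 30 ms steps to −20 mV at 3 Hz was applied. Half-log serial dilutions were made in DMSO, giving 0.3% DMSO in the recording solution.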

Cannabinoid receptor 1 [5] = biological target: T2, Cannabinoid receptor 1 (Homo sapiens, UniProt P21554); assay: Displacement of [3H]SR141716A from CB1 receptor
[6] = biological target: Sodium channel protein type 5 subunit alpha (Homo sapiens, UniProt Q14524); assay: Inhibition of human NaV1.5 expressed in CHO cells by IonWorks assay; type: cell-based
[7] = Solubility of the compound; type: physicochemical
Cannabinoid receptor 1 [8] = biological target: T2, Cannabinoid receptor 1; assay: Agonist activity at CB1 receptor by [35gammaS]GTP incorporation assay; type: functional
[9] = Tmax in Sprague-Dawley rat at 10 umol/kg, po; type: ADME, organism-based; conditions: in vivo; summary of the method: as §1
Liver microsomes [10] = assay: Intrinsic clearance in human liver microsomes assessed per ug of protein; type: ADME, Microsome
[11] = Half life in Sprague-Dawley rat at 3 umol/kg, iv; type: ADME, organism-based; conditions: in vivo; summary of the method: as §1
Rattus norvegicus [12] = assay: Antinociceptive activity in formalin-challenged Sprague-Dawley rat assessed as latency in paw licking during phase 1 at 49 umol/kg, po administered 3 hrs prior to formalin-challenge measured up to 5 mins post formalin challenge relative to control; type: functional
Summary of the method: (§2)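 Sprague–Dawley rats (n = 9/group) were dosed by oral gavage 3 h before formalin, at 0, 19, 49 and 99 µmol/kg, as a nanosuspension in 1% PVP K30/0.2% SDS. Formalin was 100 µL of 2.0% injected s.c. into the dorsal left hind paw. Paw-licking time was scored over 35 min: phase 1 at 0–5 min, phase 2 at 15–35 min. Results were given as % of vehicle, with total plasma concentration as mean SD. Statistics were one-way ANOVA, then unpaired one-tailed t-test.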

[13] = biological target: 5-hydroxytryptamine receptor 1B (Homo sapiens) (UniProt P28222); assay: Activity at 5HT1B receptor
Rattus norvegicus [14] = assay: Dose normalized AUC in Sprague-Dawley rat at 10 umol/kg, po; type: ADME, organism-based; conditions: in vivo; summary of the method: as §1
[15] = Half life in Sprague-Dawley rat at 10 umol/kg, po; type: ADME, organism-based; conditions: in vivo; summary of the method: as §1
Plasma = assay: Plasma concentration in formalin-challenged Sprague-Dawley rat at 49 umol/kg, po administered 3 hrs prior to formalin-challenge measured up to 5 mins post formalin challenge; type: ADME, organism-based; conditions: in vivo; summary of the method: as §2
Rattus norvegicus [16] = assay: Antinociceptive activity in po dosed formalin-challenged Sprague-Dawley rat assessed as latency in paw licking during phase 1 administered 3 hrs prior to formalin-challenge measured up to 5 mins post formalin challenge; type: functional, organism-based; summary of the method: as §2
Liver microsomes [17] = assay: Intrinsic clearance in rat liver microsomes assessed per ug of protein; type: ADME, Microsome
[18] = Oral bioavailability in Sprague-Dawley rat at 10 umol/kg; type: ADME, organism-based; conditions: in vivo; summary of the method: as §1
[19] = biological target: T3, 5-hydroxytryptamine receptor 1A (Homo sapiens) (UniProt P08908); assay: Activity at 5HT1A receptor
T3 sequence (whole entry): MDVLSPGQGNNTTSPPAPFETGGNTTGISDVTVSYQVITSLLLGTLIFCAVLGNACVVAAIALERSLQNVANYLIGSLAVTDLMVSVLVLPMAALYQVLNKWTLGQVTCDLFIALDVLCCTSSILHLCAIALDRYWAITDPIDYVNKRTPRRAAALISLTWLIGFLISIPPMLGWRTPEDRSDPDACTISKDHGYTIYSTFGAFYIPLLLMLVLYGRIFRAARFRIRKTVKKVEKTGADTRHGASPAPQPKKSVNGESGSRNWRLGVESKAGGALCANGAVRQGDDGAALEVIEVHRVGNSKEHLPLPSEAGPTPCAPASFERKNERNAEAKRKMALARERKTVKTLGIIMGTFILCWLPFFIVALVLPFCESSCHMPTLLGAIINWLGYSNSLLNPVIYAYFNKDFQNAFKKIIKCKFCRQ

[20] = Cmax in Sprague-Dawley rat at 10 umol/kg, po; type: ADME, organism-based; parameters: dose 10 umol/kg, route oral; conditions: in vivo; summary of the method: as §1
[21] = biological target: Voltage-gated inwardly rectifying potassium channel KCNH2 (Homo sapiens, UniProt Q12809); assay: Inhibition of human ERG expressed in CHO cells by IonWorks HT assay; type: cell-based
Rattus norvegicus [22] = assay: Antinociceptive activity in formalin-challenged Sprague-Dawley rat assessed as latency in paw licking during phase 2 at […], po administered 3 hrs prior to formalin-challenge measured up to 15 to 35 mins post formalin challenge; type: functional, organism-based; summary of the method: as §2
[23] = Clearance in Sprague-Dawley rat at 3 umol/kg, iv; type: ADME, organism-based; conditions: in vivo; summary of the method: as §1
Cannabinoid receptor 1 [24] = biological target: T2, Cannabinoid receptor 1; assay: Displacement of [3H]SR141716A from CB1 receptor at 10 uM
[25] = Displacement of [3H]nitrobenzylthioinosine from adenosine transporter; parameters: species or system Homo sapiens

T2 sequence (P21554 whole entry): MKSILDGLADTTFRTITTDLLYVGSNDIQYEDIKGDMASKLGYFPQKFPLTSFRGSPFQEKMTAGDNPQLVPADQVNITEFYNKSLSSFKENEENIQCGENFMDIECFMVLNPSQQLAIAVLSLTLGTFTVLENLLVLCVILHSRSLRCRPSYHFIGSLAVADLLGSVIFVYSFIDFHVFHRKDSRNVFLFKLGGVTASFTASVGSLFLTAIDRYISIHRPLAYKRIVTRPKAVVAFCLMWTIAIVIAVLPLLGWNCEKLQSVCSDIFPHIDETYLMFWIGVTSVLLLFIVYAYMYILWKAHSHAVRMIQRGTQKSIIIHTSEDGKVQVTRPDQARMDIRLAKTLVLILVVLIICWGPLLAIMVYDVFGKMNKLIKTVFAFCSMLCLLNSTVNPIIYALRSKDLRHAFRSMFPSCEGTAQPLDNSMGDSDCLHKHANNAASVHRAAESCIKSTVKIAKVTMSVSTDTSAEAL
Voltage-gated inwardly rectifying potassium channel KCNH2, sequence (Q12809 whole entry): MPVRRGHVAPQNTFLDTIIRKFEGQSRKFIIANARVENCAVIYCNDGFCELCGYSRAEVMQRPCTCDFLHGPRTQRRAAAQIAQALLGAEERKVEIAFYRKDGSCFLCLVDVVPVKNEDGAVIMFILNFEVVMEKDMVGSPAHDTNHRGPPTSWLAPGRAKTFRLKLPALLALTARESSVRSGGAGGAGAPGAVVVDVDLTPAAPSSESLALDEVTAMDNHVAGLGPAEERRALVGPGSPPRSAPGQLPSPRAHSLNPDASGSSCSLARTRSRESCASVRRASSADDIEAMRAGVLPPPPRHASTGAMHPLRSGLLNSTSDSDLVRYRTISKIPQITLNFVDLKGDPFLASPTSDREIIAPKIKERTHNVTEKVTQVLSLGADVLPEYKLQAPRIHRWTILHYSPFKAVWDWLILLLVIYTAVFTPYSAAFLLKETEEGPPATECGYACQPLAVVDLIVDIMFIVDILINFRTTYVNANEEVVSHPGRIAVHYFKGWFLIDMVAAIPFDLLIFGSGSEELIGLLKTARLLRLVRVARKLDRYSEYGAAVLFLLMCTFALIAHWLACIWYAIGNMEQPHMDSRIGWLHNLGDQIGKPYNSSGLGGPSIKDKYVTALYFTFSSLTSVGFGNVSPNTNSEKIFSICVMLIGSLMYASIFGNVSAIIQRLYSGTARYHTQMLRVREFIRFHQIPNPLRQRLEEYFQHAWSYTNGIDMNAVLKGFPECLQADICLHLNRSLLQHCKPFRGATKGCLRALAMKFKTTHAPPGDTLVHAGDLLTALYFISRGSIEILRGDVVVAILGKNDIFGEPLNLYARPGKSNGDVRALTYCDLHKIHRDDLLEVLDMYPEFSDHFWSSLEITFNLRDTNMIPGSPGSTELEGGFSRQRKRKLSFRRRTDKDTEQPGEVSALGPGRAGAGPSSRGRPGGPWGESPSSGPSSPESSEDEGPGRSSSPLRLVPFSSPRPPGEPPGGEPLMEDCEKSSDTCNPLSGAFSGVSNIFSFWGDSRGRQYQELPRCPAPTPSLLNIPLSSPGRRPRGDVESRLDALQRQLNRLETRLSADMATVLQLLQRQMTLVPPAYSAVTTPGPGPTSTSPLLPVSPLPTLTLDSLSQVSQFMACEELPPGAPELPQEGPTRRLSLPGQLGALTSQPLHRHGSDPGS
5-hydroxytryptamine receptor 1B (Homo sapiens), sequence (P28222 whole entry): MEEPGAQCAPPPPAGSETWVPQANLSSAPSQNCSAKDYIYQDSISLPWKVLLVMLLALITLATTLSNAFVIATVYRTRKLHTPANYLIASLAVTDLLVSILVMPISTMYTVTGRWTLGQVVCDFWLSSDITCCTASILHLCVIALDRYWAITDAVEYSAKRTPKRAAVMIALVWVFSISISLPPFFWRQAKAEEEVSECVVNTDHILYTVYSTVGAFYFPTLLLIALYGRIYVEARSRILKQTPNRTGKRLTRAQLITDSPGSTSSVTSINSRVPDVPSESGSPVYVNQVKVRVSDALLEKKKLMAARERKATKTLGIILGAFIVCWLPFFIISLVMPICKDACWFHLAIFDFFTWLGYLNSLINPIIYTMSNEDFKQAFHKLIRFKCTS
Sodium channel protein type 5 subunit alpha, sequence (Q14524 whole entry): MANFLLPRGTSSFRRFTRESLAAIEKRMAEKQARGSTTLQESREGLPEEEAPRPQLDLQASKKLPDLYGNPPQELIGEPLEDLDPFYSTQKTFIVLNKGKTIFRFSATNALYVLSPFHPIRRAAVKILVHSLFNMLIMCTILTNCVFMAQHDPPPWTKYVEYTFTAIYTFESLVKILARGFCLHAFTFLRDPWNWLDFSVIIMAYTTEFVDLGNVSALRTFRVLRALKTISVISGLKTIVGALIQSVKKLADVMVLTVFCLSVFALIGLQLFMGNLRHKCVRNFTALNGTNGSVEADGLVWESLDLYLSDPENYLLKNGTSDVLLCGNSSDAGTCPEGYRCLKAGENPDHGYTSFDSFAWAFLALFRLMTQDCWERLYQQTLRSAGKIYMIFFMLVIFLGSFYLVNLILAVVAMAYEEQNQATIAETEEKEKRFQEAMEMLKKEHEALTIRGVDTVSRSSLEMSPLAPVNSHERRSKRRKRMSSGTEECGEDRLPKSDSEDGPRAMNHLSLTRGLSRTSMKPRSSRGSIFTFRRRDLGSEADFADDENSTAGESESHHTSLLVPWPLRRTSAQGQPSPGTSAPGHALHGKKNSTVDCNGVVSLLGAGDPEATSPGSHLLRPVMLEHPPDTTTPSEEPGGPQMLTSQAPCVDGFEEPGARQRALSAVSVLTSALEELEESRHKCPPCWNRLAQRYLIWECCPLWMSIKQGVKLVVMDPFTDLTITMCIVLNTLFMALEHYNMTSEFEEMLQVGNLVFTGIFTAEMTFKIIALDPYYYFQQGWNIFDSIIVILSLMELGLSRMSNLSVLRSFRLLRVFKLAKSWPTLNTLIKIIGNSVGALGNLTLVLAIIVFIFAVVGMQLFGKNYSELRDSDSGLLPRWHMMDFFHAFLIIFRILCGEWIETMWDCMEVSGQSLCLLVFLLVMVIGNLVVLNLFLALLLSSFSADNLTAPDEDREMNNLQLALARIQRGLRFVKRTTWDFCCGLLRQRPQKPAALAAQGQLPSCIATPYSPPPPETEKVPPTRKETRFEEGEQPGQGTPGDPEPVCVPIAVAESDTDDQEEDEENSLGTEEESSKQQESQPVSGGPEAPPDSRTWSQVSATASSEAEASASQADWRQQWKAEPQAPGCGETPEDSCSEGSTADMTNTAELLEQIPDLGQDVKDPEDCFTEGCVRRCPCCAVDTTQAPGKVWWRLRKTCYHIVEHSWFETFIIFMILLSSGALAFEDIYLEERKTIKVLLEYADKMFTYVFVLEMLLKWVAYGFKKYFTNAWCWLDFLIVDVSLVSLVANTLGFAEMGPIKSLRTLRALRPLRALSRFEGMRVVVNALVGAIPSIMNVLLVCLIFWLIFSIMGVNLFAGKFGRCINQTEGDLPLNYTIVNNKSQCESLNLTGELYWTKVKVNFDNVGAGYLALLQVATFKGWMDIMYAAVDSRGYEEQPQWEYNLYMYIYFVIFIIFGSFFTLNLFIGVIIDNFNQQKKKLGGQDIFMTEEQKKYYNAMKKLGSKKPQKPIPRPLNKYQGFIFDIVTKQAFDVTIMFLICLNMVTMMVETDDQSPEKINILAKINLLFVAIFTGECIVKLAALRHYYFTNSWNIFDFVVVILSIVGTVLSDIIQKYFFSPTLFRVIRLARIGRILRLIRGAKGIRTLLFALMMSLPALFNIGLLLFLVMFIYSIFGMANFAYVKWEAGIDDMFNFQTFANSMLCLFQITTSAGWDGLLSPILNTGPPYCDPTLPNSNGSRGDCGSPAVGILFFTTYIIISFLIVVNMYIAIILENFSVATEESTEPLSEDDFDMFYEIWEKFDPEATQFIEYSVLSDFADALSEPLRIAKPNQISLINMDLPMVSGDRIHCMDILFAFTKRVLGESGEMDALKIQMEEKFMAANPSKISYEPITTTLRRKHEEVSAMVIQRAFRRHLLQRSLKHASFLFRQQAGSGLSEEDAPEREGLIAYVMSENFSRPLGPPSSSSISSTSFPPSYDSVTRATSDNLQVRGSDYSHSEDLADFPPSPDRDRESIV

Compound: COc1cnc(-c2cccc3c2C[C@H](NC(=O)c2ccc(COCC(F)(F)F)nc2)CO3)cn1
- Activity [1]: 127%
- Vd [2]: 4.2 L/kg
- inhibition (Homo sapiens): 66%
- AUC/dose (Rattus norvegicus [3]): 0.6 kg·h/L
- IC50 [4]: 0.0794 µM
- IC50 (Cannabinoid receptor 1 [5]): 5 µM
- IC50 [6]: 12.6 µM
- solubility [7]: 34 µM (≈ 16.1 µg/mL)
- Activity (Cannabinoid receptor 1 [8]): inactive
- Tmax [9]: 2.5 h
- CLint (Liver microsomes [10]): < 10 µL/min/mg
- half-life [11]: 2.2 h
- Activity (Rattus norvegicus [12]): 66%
- Activity [13]: inactive
- AUC/dose (Rattus norvegicus [14]): 0.3 kg·h/L
- half-life [15]: 4.8 h
- concentration (Plasma): 5000 nM
- Activity (Rattus norvegicus [16]): Dose-dependent effect
- CLint (Liver microsomes [17]): < 10 µL/min/mg
- bioavailability [18]: 44%
- Activity [19]: inactive
- Cmax [20]: 300 nM
- IC50 [21]: 12.6 µM
- Activity (Rattus norvegicus [22]): inactive
- clearance [23]: 25 mL/min/kg
- inhibition (Cannabinoid receptor 1 [24]): 55%
- IC50 [25]: 1.8 µM
